Results published in ChEMBL document CHEMBL5032502, “Syntheses, Biological Evaluations, and Mechanistic Studies of Benzo[c][1,2,5]oxadiazole Derivatives as Potent PD-L1 Inhibitors with In Vivo Antitumor Activity” (J Med Chem, 2021).
Activity calls are given as the source filed them. The rule behind the calls is not given here.

What was measured:
[1] = AUC (0 to t) in Sprague-Dawley rat at 9 mg/kg, iv measured upto 24 hrs by LC-MS analysis; assay type: ADME, organism-based; parameters: route intravenous, dose 9 mg/kg, time <=24; settings: in vivo
How it was run: (§1)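 Male animals fasted 12 h before dosing. Plasma levels measured by LC-MS, with the prodrug quantified as the parent acid. Mean ± SEM, n = 3.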

[2] = Toxicity in C57BL/6 mouse assessed as body weight loss at 2000 mg/kg, po observed for 30 days; settings: in vivo, 720 h
MC-38 [3] = assay: Antitumor activity against mouse MC38 cells implanted in C57BL/6 mouse assessed as tumor growth inhibition at 300 mg/kg, po measured after 14 days; assay type: functional; settings: MC-38, po, 336 h, time 14 day, read-out: TGI
B16-F10 [4] = assay: Antitumor activity against mouse B16-F10 cells implanted in C57BL/6 mouse assessed as tumor weight at 15 mg/kg, po measured after 18 days (reference value: 1.76 gm); assay type: functional; settings: time 18 day
How it was run: (§2)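 Female C57BL/6J mice, 8 weeks old, injected dorsally with 1 × 10⁶ B16-F10 cells in PBS. Daily oral gavage started the same day (day 1), in 0.5% CMC-Na vehicle. Tumour size and body weight recorded daily, volume = 0.5 × L × W². Sacrifice on day 18, tumours excised and weighed. TGI = (1 − Vt/Vv) × 100.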

[5] = AUC (0 to t) in Sprague-Dawley rat at 45 mg/kg, po measured upto 24 hrs by LC-MS analysis; assay type: ADME, organism-based; parameters: route oral, dose 45 mg/kg, time <=24; settings: in vivo; how it was run: as §1
[6] = Half life in Sprague-Dawley rat at 9 mg/kg, iv measured upto 24 hrs by LC-MS analysis; assay type: ADME, organism-based; settings: in vivo; how it was run: as §1
[7] = Clearance in Sprague-Dawley rat at 9 mg/kg, iv measured upto 24 hrs by LC-MS analysis; assay type: ADME, organism-based; settings: in vivo; how it was run: as §1
MC-38 [8] = assay: Antitumor activity against PD-L1 humanized mouse MC38 cells implanted in PD-L1 humanized C57BL/6 mouse assessed as tumor growth inhibition at 50 mg/kg, po measured after 30 days; assay type: functional; settings: MC-38, po, 720 h, time 30 day, read-out: TGI
How it was run: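 PD-L1-humanized C57BL/6 mice given 1 × 10⁶ MC38-hPD-L1(Tg)-mPDL1(KO) cells in the right flank. Once tumours reached 50 mm³, randomized into three groups: CMC-Na vehicle, 25 or 50 mg/kg by daily oral gavage for 30 days. TGI from mean tumour volume of treated versus vehicle groups. n = 6.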

B16-F10 [9] = assay: Antitumor activity against mouse B16-F10 cells implanted in C57BL/6 mouse assessed as tumor growth inhibition at 15 mg/kg, po measured after 18 days; assay type: functional; settings: 432 h, time 18 day, read-out: TGI; how it was run: as §2
[10] = Toxicity in C57BL/6 mouse assessed as effect on ALT level at 2000 mg/kg, po observed for 30 days; assay type: organism-based; settings: in vivo, 720 h, time 30 day
MC-38 [11] = assay: Antitumor activity against mouse MC38 cells xenografted in C57BL/6 mouse assessed as reduction in gMDSC cells at 25 mg/kg, po by flow cytometry analysis; assay type: functional, organism-based
How it was run: (§3)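 Tumours taken from PD-L1-humanized mice carrying MC38-hPD-L1 tumours and dosed orally at 5 or 25 mg/kg daily. Tissue digested to single cells, red cells lysed with ACK buffer, Fc blocked. Surface stain 60 min for CD45, CD3, CD4, CD8, CD335, CD11b, Ly6G, Ly6C and F4/80, with a viability dye. Intracellular FOXP3 stain after permeabilization. Mean ± SEM, n = 7−8, one-way ANOVA.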

MC-38 [12] = assay: Antitumor activity against mouse MC38 cells xenografted in C57BL/6 mouse assessed as change in regulatory T cells at 25 mg/kg, po by flow cytometry analysis; assay type: functional, organism-based; how it was run: as §3
MC-38 [13] = assay: Antitumor activity against PD-L1 humanized mouse MC38 cells implanted in PD-L1 humanized C57BL/6 mouse assessed as tumor growth inhibition at 25 mg/kg, po measured after 27 days; assay type: functional; settings: MC-38, po, 648 h, time 27 day, read-out: TGI
How it was run: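 Female PD-L1-humanized C57BL/6 mice, 6 weeks old, injected in the right flank with 1 × 10⁶ MC38-hPD-L1(Tg)-mPDL1(KO) cells in PBS. At 50 mm³ tumours, animals randomized to 0.5% CMC-Na vehicle or drug by daily oral gavage. Tumours measured twice weekly, volume = 0.5 × L × W². Sacrifice on day 27. TGI = (1 − Vt/Vv) × 100. n = 8.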

[14] = Toxicity in C57BL/6 mouse assessed as effect on AST level at 2000 mg/kg, po observed for 30 days; assay type: organism-based; settings: in vivo, 720 h, time 30 day
[15] = Cmax in Sprague-Dawley rat at 45 mg/kg, po measured upto 24 hrs by LC-MS analysis; assay type: ADME, organism-based; parameters: route oral, dose 45 mg/kg, time <=24; settings: in vivo; how it was run: as §1
MC-38 [16] = assay: Antitumor activity against mouse MC38 cells implanted in C57BL/6 mouse assessed as tumor growth inhibition at 150 mg/kg, po measured after 14 days; assay type: functional; settings: MC-38, po, 336 h, time 14 day, read-out: TGI
MC-38 [17] = assay: Antitumor activity against mouse MC38 cells xenografted in C57BL/6 mouse assessed as increase in ratio of CD8 positive T cells to CD4 positive T cells at 25 mg/kg, po by flow cytometry analysis; assay type: functional, organism-based; how it was run: as §3
[18] = Cmax in C57BL/6 mouse at 10 mg/kg, po measured upto 24 hrs by LC-MS analysis; assay type: ADME, organism-based; parameters: route oral, dose 10 mg/kg, time <=24; settings: in vivo; how it was run: as §1
[19] = Subacute toxicity in C57BL/6 mouse assessed as mortality at 2000 mg/kg, po observed for 30 days; assay type: organism-based; settings: in vivo, 720 h, time 30 day
[20] = Cmax in C57BL/6 mouse at 2 mg/kg, iv measured upto 24 hrs by LC-MS analysis; assay type: ADME, organism-based; parameters: route intravenous, dose 2 mg/kg, time <=24; settings: in vivo; how it was run: as §1
MC-38 [21] = assay: Antitumor activity against mouse MC38 cells implanted in C57BL/6 mouse assessed as tumor growth inhibition at 50 mg/kg, po measured after 14 days; assay type: functional; settings: MC-38, po, 336 h, time 14 day, read-out: TGI
[22] = Subacute toxicity in C57BL/6 mouse assessed as organ weight change po observed for 30 days; settings: in vivo, 720 h
[23] = Half life in C57BL/6 mouse at 2 mg/kg, iv measured upto 24 hrs by LC-MS analysis; assay type: ADME, organism-based; settings: in vivo; how it was run: as §1
[24] = Cmax in Sprague-Dawley rat at 9 mg/kg, iv measured upto 24 hrs by LC-MS analysis; assay type: ADME, organism-based; parameters: route intravenous, dose 9 mg/kg, time <=24; settings: in vivo; how it was run: as §1
[25] = Tmax in C57BL/6 mouse at 10 mg/kg, po measured upto 24 hrs by LC-MS analysis; assay type: ADME, organism-based; settings: in vivo
How it was run: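 Male Sprague-Dawley rats or C57BL/6 mice fasted 12 h before dosing, given oral (po) or intravenous (iv) doses. Plasma levels measured by LC-MS. Parameters reported as mean ± SEM, n = 3.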

[26] = Clearance in C57BL/6 mouse at 2 mg/kg, iv measured upto 24 hrs by LC-MS analysis; assay type: ADME, organism-based; settings: in vivo; how it was run: as §1

Question: Which AUC(0-t) at 24 h [1] does the source give for `CCOC(=O)[C@@H](CO)NCc1cc(Cl)c(OCc2cccc(-c3ccccc3)c2Br)cc1OCc1ccc2nonc2c1.Cl` here?
Answer: The AUC(0-t) at 24 h was 6280 ng·h/mL.

Question: And the Activity [2]?
Answer: Its Activity is “Non-Toxic”.

Question: And the inhibition in vivo at 300 mg/kg (MC-38 [3])?
Answer: The inhibition in vivo at 300 mg/kg was 36.5%.

Question: What about the Activity (B16-F10 [4]) of the same molecule?
Answer: Its Activity is 1.27 g.

Question: What about the AUC(0-t) at 24 h [5] of the same molecule?
Answer: Its AUC(0-t) at 24 h is 2860 ng·h/mL.

Question: And the half-life [6]?
Answer: Its half-life is 5.02 h.

Question: And the clearance [7]?
Answer: Its clearance is 23.8 mL/min/kg.

Question: What about the inhibition in vivo at 50 mg/kg (MC-38 [8]) of the same molecule?
Answer: The inhibition in vivo at 50 mg/kg was 30.8%.

Question: What about the inhibition in vivo at 15 mg/kg (B16-F10 [9]) of the same molecule?
Answer: The inhibition in vivo at 15 mg/kg was 45.8%.

Question: What about the Activity [10] of the same molecule?
Answer: The Activity was “Non-Toxic”.

Question: What about the Activity (MC-38 [11]) of the same molecule?
Answer: Its Activity is “Active”.

Question: And the Activity (MC-38 [12])?
Answer: Its Activity is “inactive”.

Question: And the inhibition in vivo at 25 mg/kg (MC-38 [13])?
Answer: Its inhibition in vivo at 25 mg/kg is 32.5%.

Question: And the Activity [14]?
Answer: The Activity was “Non-Toxic”.

Question: What about the Cmax [15] of the same molecule?
Answer: Its Cmax is 488 ng/mL.

Question: And the inhibition in vivo at 150 mg/kg (MC-38 [16])?
Answer: Its inhibition in vivo at 150 mg/kg is 58.2%.

Question: What about the Activity (MC-38 [17]) of the same molecule?
Answer: Its Activity is “Active”.

Question: And the Cmax [18]?
Answer: The Cmax was 150 ng/mL.

Question: What about the Activity [19] of the same molecule?
Answer: Its Activity is “Non-Toxic”.

Question: What about the Cmax [20] of the same molecule?
Answer: Its Cmax is 2820 ng/mL.

Question: What about the inhibition in vivo at 50 mg/kg (MC-38 [21]) of the same molecule?
Answer: The inhibition in vivo at 50 mg/kg was 50.9%.

Question: What about the Activity [22] of the same molecule?
Answer: Its Activity is “Non-Toxic”.

Question: And the half-life [23]?
Answer: Its half-life is 2.05 h.

Question: What about the Cmax [24] of the same molecule?
Answer: The Cmax was 13000 ng/mL.

Question: What about the Tmax [25] of the same molecule?
Answer: Its Tmax is 1 h.

Question: And the clearance [26]?
Answer: The clearance was 28.7 mL/min/kg.
